Laboratory results reported in ChEMBL document CHEMBL3526077, “Prediction of human metabolism of FK3453 by aldehyde oxidase using chimeric mice transplanted with human or rat hepatocytes” (Drug Metab Dispos, 2012).

Key:
[1] = Cmax in chimeric mouse transplanted with human hepatocytes at 3 mg/kg, po; type: ADME, organism-based, Hepatocyte; design: dose 3 mg/kg, route oral
How it was run: (§1)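 Single 3 mg/kg oral dose of compound in 50% PEG400 with equimolar HCl in saline to h-PXB or r-PXB mice (n=3~4). Orbital-vein blood (heparinized) taken over 0–6 hr; plasma stored at -30°C and assayed by LC/MS/MS. Non-compartmental analysis: Cmax from observed values, AUC by trapezoidal rule extrapolated to infinity, CLoral = Dose/AUCpo.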

[2] = Plasma protein binding in rat by equilibrium dialysis method; type: ADME, cell-free; settings: read-out: PPB (converted)
Mus musculus = assay: Drug metabolism in plasma of chimeric mouse transplanted with human hepatocytes at 3 mg/kg, iv as single dose; type: ADME, organism-based, Hepatocyte; design: dose 3 mg/kg, route intravenous
How it was run: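 Pooled plasma from h-PXB or r-PXB mice after a 3 mg/kg i.v. dose was mixed with an equal volume of acetonitrile and centrifuged. Metabolites were profiled by C18 UPLC with ammonium formate/acetonitrile gradient, UV 254 nm, and Orbitrap MS/MS. Scored as detected or not detected.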

[3] = Total clearance in rat at 3 mg/kg, iv; type: ADME, organism-based; design: dose 3 mg/kg, route intravenous; settings: in vivo
[4] = AUC in chimeric mouse transplanted with human hepatocytes at 3 mg/kg, po; type: ADME, organism-based, Hepatocyte; design: dose 3 mg/kg, route oral; how it was run: as §1
[5] = Plasma protein binding in human by equilibrium dialysis method; type: ADME, cell-free; settings: read-out: PPB (converted)
[6] = Clearance in chimeric mouse transplanted with human hepatocytes at 3 mg/kg, po; type: ADME, organism-based, Hepatocyte; design: dose 3 mg/kg, route oral; how it was run: as §1
[7] = AUC in human at 10 mg, po; type: ADME, organism-based; settings: plasma
[8] = Half life in chimeric mouse transplanted with human hepatocytes at 3 mg/kg, iv; type: ADME, organism-based, Hepatocyte; design: dose 3 mg/kg, route intravenous
How it was run: (§2)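 Single 3 mg/kg intravenous dose in 10% DMSO, 10% PEG400 with equimolar HCl in saline to h-PXB or r-PXB mice (n=3~4). Orbital-vein plasma collected over 0–6 hr and measured by LC/MS/MS. Non-compartmental analysis; AUC by trapezoidal rule extrapolated to infinity; CLt = Dose/AUCiv.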

[9] = Plasma protein binding in chimeric mouse transplanted with rat hepatocytes by equilibrium dialysis method; type: ADME, cell-free, Hepatocyte; settings: read-out: PPB (converted)
How it was run: (§3)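 Compound at 1 µg/mL incubated in plasma of h-PXB or r-PXB mice; bound fraction determined by equilibrium dialysis.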

[10] = Total clearance in chimeric mouse transplanted with rat hepatocytes at 3 mg/kg, iv; type: ADME, organism-based, Hepatocyte; design: dose 3 mg/kg, route intravenous; settings: read-out: CLH; how it was run: as §2
[11] = Drug excretion in feces of chimeric mouse transplanted with human hepatocytes at 3 mg/kg, iv as single dose; type: ADME, organism-based, Hepatocyte; design: dose 3 mg/kg, route intravenous; settings: read-out: Drug excretion
How it was run: (§4)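 After a 3 mg/kg i.v. dose, pooled urine and feces were collected from metabolic cages over 0–24 hr (n=3). Samples were homogenized in 10 volumes of water, mixed with acetonitrile and analysed by UPLC (UV 254 nm) and LC/MS/MS. Excretion expressed as % of dose.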

[12] = Oral bioavailability in rat at 3.2 mg/kg; type: ADME, organism-based; settings: in vivo
[13] = Plasma protein binding in chimeric mouse transplanted with human hepatocytes by equilibrium dialysis method; type: ADME, cell-free, Hepatocyte; settings: read-out: PPB (converted); how it was run: as §3
[14] = Oral bioavailability in chimeric mouse transplanted with rat hepatocytes at 3 mg/kg; type: ADME, organism-based, Hepatocyte
[15] = Half life in chimeric mouse transplanted with rat hepatocytes at 3 mg/kg, iv; type: ADME, organism-based, Hepatocyte; design: dose 3 mg/kg, route intravenous; how it was run: as §2
[16] = Drug excretion in feces of chimeric mouse transplanted with rat hepatocytes at 3 mg/kg, iv as single dose; type: ADME, organism-based, Hepatocyte; design: dose 3 mg/kg, route intravenous; settings: read-out: Drug excretion; how it was run: as §4
[17] = Total clearance in chimeric mouse transplanted with human hepatocytes at 3 mg/kg, iv; type: ADME, organism-based, Hepatocyte; design: dose 3 mg/kg, route intravenous; how it was run: as §2

For `CC(C)n1nc(-c2cnc(N)nc2-c2ccccc2)ccc1=O`, the Cmax [1] was 253 ng/mL, the fraction unbound [2] was 0.246 and the Drug metabolism (Mus musculus) was “metabolite_detected”. It also gave a clearance [3] of 10.8 mL/min/kg, an AUC [4] of 214 ng·h/mL and a fraction unbound [5] of 0.228. For the same molecule, the CL/F [6] was 234 mL/min/kg, the AUC [7] was 2.19 ng·h/mL and the half-life [8] was 42 min. The fraction unbound [9] was 0.233, the clearance [10] was 34 mL/min/kg and the dose excreted [11] was 0.1%. It also gave a bioavailability [12] of 34.6%, a fraction unbound [13] of 0.205 and a bioavailability [14] of 52.6%. It also gave a half-life [15] of 48 min, a dose excreted [16] of 1.1% and a clearance [17] of 70.7 mL/min/kg.
